Laboratory results taken from ChEMBL document CHEMBL3046018, “Design, syntheses and 3D-QSAR studies of novel N-phenyl pyrrolidin-2-ones and N-phenyl-1H-pyrrol-2-ones as protoporphyrinogen oxidase inhibitors” (Bioorg Med Chem, 2010).

Key:
[1] = system: Amaranthus retroflexus; experiment: Herbicidal activity against Amaranthus retroflexus assessed as growth inhibition at 150 g ai/ha using post-emergence protocol under greenhouse conditions measured 15 days after compound treatment; assay type: functional; conditions: 360 h, read-out: GI
Method in brief: (§1)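 Post-emergence greenhouse spray on pot-grown broadleaf weeds at the 2-leaf stage. Formulation concentrates were diluted with water. Soil was clay, pH 6.5, 1.6% organic matter, 37.3% clay particles, CEC 12.1 mol/kg. The rate was total active ingredient divided by pot surface area. Untreated seedlings and DMF-treated seedlings served as controls.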

[2] = system: Setaria viridis; experiment: Herbicidal activity against Setaria viridis assessed as growth inhibition at 150 g ai/ha using post-emergence protocol under greenhouse conditions measured 15 days after compound treatment; assay type: functional; conditions: 360 h, read-out: GI
Method in brief: (§2)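 Grass weeds were grown in pots in the greenhouse and sprayed post-emergence at the 1-leaf stage. The spray was formulation concentrate diluted in water. Soil was clay, pH 6.5, 1.6% organic matter, 37.3% clay particles, CEC 12.1 mol/kg. The g.ai/ha rate was active ingredient over pot surface area. Controls were untreated and DMF-treated seedlings.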

[3] = system: Digitaria sanguinalis; experiment: Herbicidal activity against Digitaria sanguinalis (hairy crabgrass) assessed as growth inhibition at 150 g ai/ha using post-emergence protocol under greenhouse conditions measured 15 days after compound treatment; assay type: functional; conditions: 360 h, read-out: GI; method in brief: as §2
[4] = system: Chenopodium album; experiment: Herbicidal activity against Chenopodium album assessed as growth inhibition at 150 g ai/ha using post-emergence protocol under greenhouse conditions measured 15 days after compound treatment; assay type: functional; conditions: 360 h, read-out: GI; method in brief: as §1
[5] = system: Eclipta prostrata; experiment: Herbicidal activity against Eclipta prostrata assessed as growth inhibition at 150 g ai/ha using post-emergence protocol under greenhouse conditions measured 15 days after compound treatment; assay type: functional; conditions: 360 h, read-out: GI; method in brief: as §1
[6] = system: Brassica juncea; experiment: Herbicidal activity against Brassica juncea assessed as growth inhibition at 150 g ai/ha using post-emergence protocol under greenhouse conditions measured 15 days after compound treatment; assay type: functional; conditions: 360 h, read-out: GI; method in brief: as §1
[7] = biological target: T1, Protoporphyrinogen oxidase (Homo sapiens, UniProt P50336); experiment: Inhibition of Homo sapiens (human) protoporphyrinogen oxidase; conditions: read-out: Ki
T1 sequence (P50336 whole entry): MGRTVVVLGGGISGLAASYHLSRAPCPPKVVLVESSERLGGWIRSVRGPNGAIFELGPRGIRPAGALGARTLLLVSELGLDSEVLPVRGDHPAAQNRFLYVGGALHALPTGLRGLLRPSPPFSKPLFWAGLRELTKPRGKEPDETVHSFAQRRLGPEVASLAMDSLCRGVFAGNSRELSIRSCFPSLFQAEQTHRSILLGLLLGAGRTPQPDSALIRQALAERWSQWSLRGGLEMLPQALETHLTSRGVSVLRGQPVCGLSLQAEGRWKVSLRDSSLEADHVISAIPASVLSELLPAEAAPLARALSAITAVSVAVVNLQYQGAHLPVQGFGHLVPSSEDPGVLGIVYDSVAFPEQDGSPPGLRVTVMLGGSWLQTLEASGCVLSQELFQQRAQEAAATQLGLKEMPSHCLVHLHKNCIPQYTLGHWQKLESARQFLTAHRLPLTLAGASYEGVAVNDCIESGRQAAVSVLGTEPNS

[8] = system: Echinochloa crus-galli; experiment: Herbicidal activity against Echinochloa crus-galli (barnyard grass) assessed as growth inhibition at 150 g ai/ha using post-emergence protocol under greenhouse conditions measured 15 days after compound treatment; assay type: functional; conditions: 360 h, read-out: GI; method in brief: as §2

SMILES: COc1cc(N2C(=O)C3CCCCC3C2=O)c(F)cc1Cl (stereo not drawn)
- inhibition of growth at 150 g/ha [1]: 100%
- inhibition of growth at 150 g/ha [2]: 50%
- inhibition of growth at 150 g/ha [3]: 50%
- inhibition of growth at 150 g/ha [4]: < 50%
- inhibition of growth at 150 g/ha [5]: 50%
- inhibition of growth at 150 g/ha [6]: 50%
- Ki [7]: 8.22 µM
- inhibition of growth at 150 g/ha [8]: 50%

SMILES: CCOC(=O)COc1cc(N2C(=O)C3CCCCC3C2=O)c(F)cc1Cl (stereo not drawn)
- inhibition of growth at 150 g/ha [1]: < 50%
- inhibition of growth at 150 g/ha [2]: < 50%
- inhibition of growth at 150 g/ha [3]: < 50%
- inhibition of growth at 150 g/ha [4]: < 50%
- inhibition of growth at 150 g/ha [5]: < 50%
- inhibition of growth at 150 g/ha [6]: < 50%
- Ki [7]: 15.2 µM
- inhibition of growth at 150 g/ha [8]: < 50%

SMILES: CCOC(=O)C(C)Oc1cc(N2C(=O)C3CCCCC3C2=O)c(F)cc1Cl (stereo not drawn)
- inhibition of growth at 150 g/ha [1]: 100%
- inhibition of growth at 150 g/ha [2]: < 50%
- inhibition of growth at 150 g/ha [3]: < 50%
- inhibition of growth at 150 g/ha [4]: 50%
- inhibition of growth at 150 g/ha [5]: > 80%
- inhibition of growth at 150 g/ha [6]: 50%
- Ki [7]: 3.3 µM
- inhibition of growth at 150 g/ha [8]: < 50%

SMILES: O=C1C2CCCCC2C(O)N1c1cc(OC2CCCC2)c(Cl)cc1F (stereo not drawn)
- inhibition of growth at 150 g/ha [1]: < 50%
- inhibition of growth at 150 g/ha [2]: < 50%
- inhibition of growth at 150 g/ha [3]: < 50%
- inhibition of growth at 150 g/ha [4]: < 50%
- inhibition of growth at 150 g/ha [5]: < 50%
- inhibition of growth at 150 g/ha [6]: < 50%
- Ki [7]: 24.6 µM
- inhibition of growth at 150 g/ha [8]: < 50%

SMILES: CC(C)Oc1cc(N2C(=O)C3CCCCC3C2O)c(F)cc1Cl (stereo not drawn)
- inhibition of growth at 150 g/ha [1]: < 50%
- inhibition of growth at 150 g/ha [2]: < 50%
- inhibition of growth at 150 g/ha [3]: < 50%
- inhibition of growth at 150 g/ha [4]: < 50%
- inhibition of growth at 150 g/ha [5]: < 50%
- inhibition of growth at 150 g/ha [6]: < 50%
- Ki [7]: 47.4 µM
- inhibition of growth at 150 g/ha [8]: < 50%

SMILES: COc1cc(N2C(=O)C3CCCCC3C2O)c(F)cc1Cl (stereo not drawn)
- inhibition of growth at 150 g/ha [1]: < 50%
- inhibition of growth at 150 g/ha [2]: < 50%
- inhibition of growth at 150 g/ha [3]: < 50%
- inhibition of growth at 150 g/ha [4]: < 50%
- inhibition of growth at 150 g/ha [5]: < 50%
- inhibition of growth at 150 g/ha [6]: < 50%
- Ki [7]: 131 µM
- inhibition of growth at 150 g/ha [8]: < 50%
